From ChEMBL document CHEMBL2434944, “Novel acetamidothiazole derivatives: synthesis and in vitro anticancer evaluation” (Eur J Med Chem, 2013) come the findings set out here.

The test system of one experiment is SF-539. Description: Growth inhibition of human SF539 cells assessed as cell growth at 10^-5 M after 48 hrs by sulforhodamine B assay relative to control. Format: functional. The following applies: SF-539, 48 h, read-out: Activity. Put shortly:
(§1)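 NCI-60 single-dose screen at 10^-5 M. Cells grown in RPMI 1640 with 5% FBS and 2 mM L-glutamine, plated at 5,000–40,000 cells/well according to doubling time, and preincubated 24 h at 37°C, 5% CO2. Compound dissolved in DMSO and added. Exposure 48 h. Adherent cells fixed with cold TCA (10% final), suspension cells with 16% final TCA. Read-out is 0.4% SRB staining, dye solubilised in 10 mM Tris, absorbance at 515 nm. Percent growth is calculated against the time-zero plate and untreated control.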

A further experiment relates to A498. Description: Growth inhibition of human A498 cells assessed as cell growth at 10^-5 M after 48 hrs by sulforhodamine B assay relative to control. Format: functional. The conditions noted are these: A498, 48 h, read-out: Activity. The method in brief: as §1
The nature of experiment [1]: Growth inhibition of human NCI-ADR-RES cells assessed as cell growth at 10^-5 M after 48 hrs by sulforhodamine B assay relative to control. The following applies: read-out: Activity. Format: functional. The method in brief:
as §1

Experiment [2] deals with Epidermal growth factor receptor (Homo sapiens, UniProt P00533). Description: Inhibition of human EGFR.
Chain of Epidermal growth factor receptor (P00533 whole entry): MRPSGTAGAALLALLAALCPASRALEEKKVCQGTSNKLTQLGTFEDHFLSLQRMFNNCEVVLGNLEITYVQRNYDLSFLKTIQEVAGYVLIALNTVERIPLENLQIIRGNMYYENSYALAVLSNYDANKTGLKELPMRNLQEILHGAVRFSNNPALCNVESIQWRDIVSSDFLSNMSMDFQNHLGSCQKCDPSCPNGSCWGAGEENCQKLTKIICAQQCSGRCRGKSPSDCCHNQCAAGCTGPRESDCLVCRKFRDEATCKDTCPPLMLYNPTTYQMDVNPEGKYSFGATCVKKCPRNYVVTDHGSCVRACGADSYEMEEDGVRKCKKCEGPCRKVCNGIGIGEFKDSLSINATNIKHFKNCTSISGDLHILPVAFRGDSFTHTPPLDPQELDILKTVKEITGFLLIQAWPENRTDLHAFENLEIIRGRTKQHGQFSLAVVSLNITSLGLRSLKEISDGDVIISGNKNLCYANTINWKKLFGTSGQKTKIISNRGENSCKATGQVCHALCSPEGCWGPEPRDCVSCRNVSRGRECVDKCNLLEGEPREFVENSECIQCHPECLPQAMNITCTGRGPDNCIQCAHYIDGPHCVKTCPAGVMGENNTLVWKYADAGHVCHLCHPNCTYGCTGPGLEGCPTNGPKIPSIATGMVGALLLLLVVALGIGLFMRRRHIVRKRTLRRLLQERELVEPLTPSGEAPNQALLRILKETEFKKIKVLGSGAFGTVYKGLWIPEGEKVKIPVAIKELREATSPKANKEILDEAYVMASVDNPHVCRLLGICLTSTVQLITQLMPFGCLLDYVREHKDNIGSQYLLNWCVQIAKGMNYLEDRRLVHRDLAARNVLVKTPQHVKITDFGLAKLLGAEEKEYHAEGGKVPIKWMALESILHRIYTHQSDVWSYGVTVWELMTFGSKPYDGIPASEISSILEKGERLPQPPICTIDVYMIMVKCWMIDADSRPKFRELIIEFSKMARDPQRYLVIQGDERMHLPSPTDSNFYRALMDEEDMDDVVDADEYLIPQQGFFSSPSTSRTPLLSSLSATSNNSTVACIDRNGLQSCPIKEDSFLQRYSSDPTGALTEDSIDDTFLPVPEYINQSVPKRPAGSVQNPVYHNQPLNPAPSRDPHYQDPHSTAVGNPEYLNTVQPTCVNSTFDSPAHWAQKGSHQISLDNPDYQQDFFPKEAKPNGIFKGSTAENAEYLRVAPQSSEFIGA
In another experiment the test system is RXF 393. Description: Growth inhibition of human RXF393 cells assessed as cell growth at 10^-5 M after 48 hrs by sulforhodamine B assay relative to control. Format: functional. The following applies: RXF 393, 48 h, read-out: Activity. Put shortly: as §1
The next experiment relates to SK-MEL-5. Description: Growth inhibition of human SK-MEL-5 cells assessed as cell growth at 10^-5 M after 48 hrs by sulforhodamine B assay relative to control. Format: functional. The following applies: SK-MEL-5, 48 h, read-out: Activity. Put shortly: as §1
The next experiment has as its system OVCAR-4. Description: Growth inhibition of human OVCAR4 cells assessed as cell growth at 10^-5 M after 48 hrs by sulforhodamine B assay relative to control. The following applies: OVCAR-4, 48 h, read-out: Activity. Format: functional. The method in brief: as §1
The next experiment concerns the target T1, Cathepsin K (Homo sapiens, UniProt P43235).
T1 sequence (P43235 whole entry): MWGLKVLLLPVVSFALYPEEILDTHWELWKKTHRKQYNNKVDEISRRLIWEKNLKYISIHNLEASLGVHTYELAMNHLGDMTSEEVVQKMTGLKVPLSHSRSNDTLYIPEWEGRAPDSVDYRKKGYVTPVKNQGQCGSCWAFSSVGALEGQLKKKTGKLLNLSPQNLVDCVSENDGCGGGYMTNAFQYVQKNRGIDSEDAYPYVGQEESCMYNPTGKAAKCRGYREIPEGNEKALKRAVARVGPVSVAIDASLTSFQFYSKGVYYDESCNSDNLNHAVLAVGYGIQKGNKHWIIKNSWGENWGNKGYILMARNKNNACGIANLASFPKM
Description: Inhibition of human cathepsin K.

For another experiment, the system named is HT-29. Description: Growth inhibition of human HT-29 cells assessed as cell growth at 10^-5 M after 48 hrs by sulforhodamine B assay relative to control. Format: functional. The following applies: HT-29, 48 h, read-out: Activity. Put shortly:
as §1

In another experiment the test system is OVCAR-8. Description: Growth inhibition of human OVCAR8 cells assessed as cell growth at 10^-5 M after 48 hrs by sulforhodamine B assay relative to control. The conditions noted are these: OVCAR-8, 48 h, read-out: Activity. Format: functional. Put shortly:
as §1

Another experiment has as its system IGROV-1. Description: Growth inhibition of human IGROV1 cells assessed as cell growth at 10^-5 M after 48 hrs by sulforhodamine B assay relative to control. Format: functional. The conditions noted are these: IGROV-1, 48 h, read-out: Activity. The method in brief: as §1
In another experiment the test system is 786-0. Description: Growth inhibition of human 786-0 cells assessed as cell growth at 10^-5 M after 48 hrs by sulforhodamine B assay relative to control. Format: functional. The following applies: 786-0, 48 h, read-out: Activity. Put shortly: as §1
A short description of experiment [3]: Growth inhibition of human HCC2998 cells assessed as cell growth at 10^-5 M after 48 hrs by sulforhodamine B assay relative to control. Format: functional. The following applies: HCC 2998, 48 h, read-out: Activity. Put shortly:
as §1

The next experiment deals with MDA-MB-468. Description: Growth inhibition of human MDA-MB-468 cells assessed as cell growth at 10^-5 M after 48 hrs by sulforhodamine B assay relative to control. Format: functional. The conditions noted are these: MDA-MB-468, 48 h, read-out: Activity. The method in brief:
as §1

In a further experiment the test system is HOP-92. Description: Growth inhibition of human HOP92 cells assessed as cell growth at 10^-5 M after 48 hrs by sulforhodamine B assay relative to control. Format: functional. The conditions noted are these: HOP-92, 48 h, read-out: Activity. The method in brief:
as §1

In another experiment the test system is OVCAR-5. Description: Growth inhibition of human OVCAR5 cells assessed as cell growth at 10^-5 M after 48 hrs by sulforhodamine B assay relative to control. Format: functional. The following applies: OVCAR-5, 48 h, read-out: Activity. Put shortly: as §1
Another experiment deals with RPMI-8226. Description: Growth inhibition of human RPMI8226 cells assessed as cell growth at 10^-5 M after 48 hrs by sulforhodamine B assay relative to control. The conditions noted are these: RPMI-8226, 48 h, read-out: Activity. Format: functional. Put shortly:
as §1

The subject of a further experiment is KM12. Description: Growth inhibition of human KM12 cells assessed as cell growth at 10^-5 M after 48 hrs by sulforhodamine B assay relative to control. Format: functional. The following applies: KM12, 48 h, read-out: Activity. The method in brief:
as §1

The next experiment has as its system HL-60(TB). Description: Growth inhibition of human HL-60(TB) cells assessed as cell growth at 10^-5 M after 48 hrs by sulforhodamine B assay relative to control. Format: functional. The following applies: HL-60, 48 h, read-out: Activity. Put shortly: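 NCI-60 one-dose screen at 10^-5 M. Cells were grown in RPMI 1640 with 5% FBS and 2 mM L-glutamine and plated at 5,000–40,000 cells/well. They were preincubated 24 h at 37°C under 5% CO2, then exposed for 48 h. Suspension cells were fixed with 80% TCA (16% final) and stained with 0.4% SRB, read at 515 nm. Percent growth is versus untreated control, corrected for time-zero.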

A further experiment deals with K562. Description: Growth inhibition of human K562 cells assessed as cell growth at 10^-5 M after 48 hrs by sulforhodamine B assay relative to control. The conditions noted are these: K562, 48 h, read-out: Activity. Format: functional. Put shortly:
as §1

Another experiment deals with NCI-H322M. Description: Growth inhibition of human NCI-H322M cells assessed as cell growth at 10^-5 M after 48 hrs by sulforhodamine B assay relative to control. Format: functional. The following applies: read-out: Activity. The method in brief:
as §1

The test system of a further experiment is PC-3. Description: Growth inhibition of human PC3 cells assessed as cell growth at 10^-5 M after 48 hrs by sulforhodamine B assay relative to control. Format: functional. The following applies: PC-3, 48 h, read-out: Activity. Put shortly:
as §1

The next experiment concerns UACC-257. Description: Growth inhibition of human UACC257 cells assessed as cell growth at 10^-5 M after 48 hrs by sulforhodamine B assay relative to control. Format: functional. The following applies: UACC-257, 48 h, read-out: Activity. The method in brief: (§2)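 NCI-60 single-dose screen, 10^-5 M final. Cells grown in RPMI 1640 with 5% FBS and 2 mM L-glutamine, seeded at 5,000–40,000 cells/well by doubling time. Preincubated 24 h at 37°C, 5% CO2. Compound in DMSO, diluted in medium with gentamicin, then 48 h exposure. Fixed with cold TCA, SRB stained, A515 read. Percent growth vs untreated control, time-zero plate corrected.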

For the next experiment, the system named is SW-620. Description: Growth inhibition of human SW620 cells assessed as cell growth at 10^-5 M after 48 hrs by sulforhodamine B assay relative to control. Format: functional. The following applies: SW-620, 48 h, read-out: Activity. The method in brief:
as §2

For `CN1CCN(C(=O)Cn2c(-c3ccc(Cl)cc3)csc2=N)CC1`, the growth at 10 µM turned out to be 100% in the experiment on SF-539; 80% in the experiment with A498; 98% in experiment [1]; 108% with RXF 393; 100% with SK-MEL-5; 90.5% in the experiment on OVCAR-4. The growth at 10 µM amounted to 96% in the experiment with HT-29; 96.8% in the experiment on OVCAR-8; 93.1% in the experiment on IGROV-1; 97% in the experiment with 786-0; 97.5% in [3]; 96.8% in the experiment on MDA-MB-468. Further, the growth at 10 µM in the experiment with HOP-92 was 77.6%; in the experiment with OVCAR-5, 96.4%; in the experiment with RPMI-8226, 79.1%; with KM12, 98.7%; with HL-60(TB), 102%; in the experiment with K562, 73.1%. In addition, the growth at 10 µM in the experiment on NCI-H322M worked out at 95.9%; in the experiment with PC-3, 83.3%; in the experiment on UACC-257, 104%; in the experiment with SW-620, 102%. For the same compound, the Ki came to 15.6 µM in experiment [2] and 4.58 µM at Cathepsin K.

As to `N=c1scc(-c2ccc(Cl)cc2)n1CC(=O)N1CCN(c2ccccc2)CC1`, the growth at 10 µM was 100% in the experiment with SF-539; 84.9% in the experiment with A498; 98% in [1]; 98.8% in the experiment on RXF 393; 91.9% in the experiment with SK-MEL-5; 86.4% with OVCAR-4. Also, the growth at 10 µM in the experiment with HT-29 was 92.9%; in the experiment with OVCAR-8, 97.8%; with IGROV-1, 101%; in the experiment with 786-0 it was 97.9%; in [3], 95.6%; in the experiment on MDA-MB-468 it was 89.8%. Further, the growth at 10 µM in the experiment with HOP-92 was found to be 76.1%; in the experiment on OVCAR-5 it was 93.8%; in the experiment with RPMI-8226 it was 83.4%; with KM12 it was 108%; with HL-60(TB), 89.8%; with K562 it was 84.8%. The growth at 10 µM with NCI-H322M was determined as 99.8%; with PC-3, 81.8%; in the experiment on UACC-257, 105%; in the experiment with SW-620 it was 104%. Besides, the Ki in experiment [2] turned out to be 5.82 µM; on Cathepsin K, 11.1 µM.

Take `Cc1ccc(-c2csc(=N)n2CC(=O)N2CCN(C)CC2)cc1`: the growth at 10 µM in the experiment with SF-539 came to 101%; in the experiment with A498 it was 80.2%; in experiment [1], 93.1%; in the experiment on RXF 393 it was 93.1%; in the experiment on SK-MEL-5, 87.2%; with OVCAR-4, 87.4%. In addition, the growth at 10 µM amounted to 110% with HT-29; 99.5% in the experiment with OVCAR-8; 111% in the experiment with IGROV-1; 101% in the experiment on 786-0; 103% in [3]; 98.6% with MDA-MB-468. For the same compound, the growth at 10 µM with HOP-92 turned out to be 62.8%; in the experiment with OVCAR-5, 116%; in the experiment on RPMI-8226, 83.5%; with KM12, 104%; in the experiment with HL-60(TB) it was 109%; in the experiment with K562, 82.9%. Also, the growth at 10 µM came out at 104% in the experiment with NCI-H322M, 68.4% with PC-3, 102% in the experiment on UACC-257 and 98.4% in the experiment with SW-620. The figures for the Ki (in [2]; at Cathepsin K) were 27.4 µM and 8.71 µM, respectively.
